# FAS-TE inh: blocks the thioesterase domain of human fatty acid synthase; P49327; recombinant FAS-TE, OMFH fluorogenic substrate, fluorescence endpoint; 0.67% of 360,000 active; inhibition, % at 15 µM; AID 602261;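 active means compounds whose normalised, plate-corrected inhibition of enzyme fluorescence in the single-dose primary screen is 50% or more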
# GRIN3A LBD mod: modulators (binders) of human NR3A ligand-binding domain | NR3A LBD differential scanning fluorimetry, Tm shift; 0% = protein alone, 100% = glycine-bound protein | Tm shift relative to glycine control, % at 25 µM | 2.5% of 340,000 active;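 active means melting temperature shift of at least 10% of the positive control shift, at one fixed dose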
# SENP1 inh: SENP1 (human) catalytic domain inhibition. AID 624204. 0.21% of 360,000 active. recombinant SENP1 catalytic domain, CyPet-SUMO1-YPet FRET cleavage. inhibition, % at 10 µM. Q9P0U3;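 active means inhibition at least 30% at 10 µM, raw YFP signal under a set limit, fluorescence ratio 0.5 to 1.5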
#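 Material – human SENP1 catalytic domain · Input – SENP1 enzyme, 20 pM final · Compound dosing – single concentration of 10 µM compound, 0.5% DMSO final · Timing – enzyme reaction for 50 min at room temperature, dark · Measured by – FRET fluorescence in CFP and YFP emission channels · Control set – no-enzyme wells low, DMSO-plus-enzyme wells high control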
# hiPSC survival: increases survival of single human iPS cells. survival enhancement, % at 20 µM. 0.044% of 360,000 active. hiPSC single-cell survival, ATPlite luminescence; 100% = ROCK inhibitor wells, 0% = DMSO. AID 602274; in the data active means survival enhancement above about 18%;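 further: cells exposed to compounds for 16 hours before the ATP read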
# H9c2 protect: modulators protecting cardiomyocytes from myocardial damage; H9c2 cardiomyocytes, H2O2 injury protection, ATPLite, 2 h; protection from H2O2 cell death, % at 20 µM; 0.63% of 360,000 active;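 active means compounds giving at least 50% protection of heart cells from peroxide-induced death in the single-dose screen, raw or plate-pattern-corrected value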
# Arrestin-AP2 inh: blocks beta-arrestin peptide binding to AP2 adaptin | inhibition, % at 10 µM | 0.31% of 340,000 active | FITC-arrestin peptide / GST-AP2 beads, flow cytometry; AP2 beta2 appendage carries R879A mutation;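 active means inhibition above a set limit, near 3 SD of compounds lacking own fluorescence, cut at about 54% in these data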
#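 test system = AP2 appendage R879A on GSH beads | buffer or medium = PBS plus Tween 20 (0.05%) and BSA (0.1%) | incubation = 12 min plus 1 h, RT | detection = bead flow cytometry, FITC channel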
# SENP1 conf: SENP1 (human) inhibition, single concentration confirmation; shares compounds with SENP1 inh; AID 651678; inhibition, % at 10 µM; recombinant SENP1, CyPet-SUMO1-YPet FRET cleavage; 34% of 520 active; in the data active means inhibition mostly above about 35%, no sharp cut-off; inactive means mostly below about 32%
# SENP1 kinetic: SENP1 (human) inhibition, kinetic confirmation; shares compounds with SENP1 inh; recombinant SENP1, CyPet-SUMO1-YPet FRET kinetic cleavage; inhibition, % at 10 µM; 26% of 520 active; AID 651690; in the data active means inhibition mostly above about 32%, no sharp cut-off; inactive means mostly below about 29%
# Numbers stand for hits; - = inactive; . = no result given. Compounds with a hit are over-represented: about 4% of the library has one in this group of screens.
SMILES,FAS-TE inh,GRIN3A LBD mod,SENP1 inh,hiPSC survival,H9c2 protect,Arrestin-AP2 inh,SENP1 conf,SENP1 kinetic
Cc1cccc(C(=O)NN2C(=O)C3C(c4ccccc4)C=CC(c4ccccc4)C3C2=O)c1 (centres undefined),-,-,64.0,-,-,-,-,-
CCOc1ccccc1N=Nc1c(C)[nH]n(C(N)=S)c1=O,-,-,48,-,-,-,-,-
C=CCOc1c(Br)cc(/C=C2\SC(=Nc3ccccc3)NC2=O)cc1OC,-,-,42,-,-,-,-,-
CCOC(=O)NC(=O)CSc1nc(C)cc(C(F)(F)F)c1C#N,-,-,39,-,-,-,-,-
O=C(COc1ccc(F)cc1)NNC(=O)Cn1ccc(C(F)(F)F)n1,-,-,-,-,-,-,.,.
Nc1nc(N=Nc2ccc(O)cc2)cc(=O)[nH]1,-,.,71.5,-,-,.,64.9,43.7
CC1CCCCN1C(=O)Cn1nnc(-c2cccnc2)n1 (centres undefined),-,-,29.7,-,-,-,-,-
COc1cc(-c2cnc3c(NC=O)cc(-c4ccc(N5CCN(C)CC5)cc4)cn23)cc(OC)c1OC,-,.,-,-,-,.,.,.
CCCNC(=O)C1(C)CCN(C(=O)Cc2ccc3ccccc3c2)C1 (centres undefined),-,.,-,-,-,.,.,.
O=C(Nc1ccc2nsnc2c1)N1CCCCC1,-,-,31,-,-,-,-,-
CC(C)CN1CCC1(C)C(=O)Nc1cccc(C#N)c1 (centres undefined),-,.,-,-,-,.,.,.
CC(=O)Nc1cc(-c2ccc(N3CCN(C)CC3)cc2)cn2c(-c3ccccc3)cnc12,-,.,47.8,-,-,.,38.5,-
CC1(C)c2ssc(=S)c2-c2ccccc2N1C(=O)c1ccco1,-,-,32,-,-,-,-,-
Cc1csc(-c2nc3ccccc3n2C(C(=O)NC(C)(C)C)c2cc3ccccc3o2)c1 (centres undefined),.,.,-,.,.,.,.,.
O=C(NCC1CCCCC1)c1cc(-c2cc(F)ccc2OCC2CCCO2)n[nH]1 (centres undefined),-,.,-,-,-,.,.,.
CCN1C(=O)c2cccc3c(NC(=O)C4CCCCC4)ccc1c23,-,-,40.5,-,-,-,-,29.9
Cc1cccc(/C=N/n2c(-c3ccccc3)n[nH]c2=S)c1O,-,-,30.8,-,-,-,-,-
CC(C)C[C@H]1CNC(=O)C(=O)N1C[C@H]1CCCN1C[C@H](CC(C)C)N1C[C@H](CC(C)C)N(CCc2ccccc2)C(=O)C1=O,-,.,-,-,.,.,.,.
O=C1NC[C@H](CCCCN2C[C@H](Cc3ccccc3)N(Cc3ccccc3)C(=O)C2=O)N(CCc2ccccc2)C1=O,-,.,-,-,.,.,.,.
CNC(=S)N1CCC(C(=O)c2ccc(Cl)cc2)CC1,-,.,-,-,-,.,.,.
Cc1noc(C)c1C(=O)N1CCC1(C)C(=O)NS(=O)(=O)c1ccccc1Cl (centres undefined),-,.,-,-,-,.,.,.

# From PubChem
